ChEMBL document CHEMBL4014345, “Development of Selective Clk1 and -4 Inhibitors for Cellular Depletion of Cancer-Relevant Proteins” (J Med Chem, 2017)
The source made the active and inactive calls. The rule behind the calls is not given here.

Columns and labels:
[1] = molecular target: Dual specificity protein kinase CLK2 (Mus musculus, UniProt O35491); assay: Inhibition of recombinant GST-tagged mouse CLK2 using GRSRSRSRSRSR as substrate after 30 mins in presence of [gamma-32P]-ATP by scintillation counting method
Sequence of Dual specificity protein kinase CLK2 (O35491 whole entry): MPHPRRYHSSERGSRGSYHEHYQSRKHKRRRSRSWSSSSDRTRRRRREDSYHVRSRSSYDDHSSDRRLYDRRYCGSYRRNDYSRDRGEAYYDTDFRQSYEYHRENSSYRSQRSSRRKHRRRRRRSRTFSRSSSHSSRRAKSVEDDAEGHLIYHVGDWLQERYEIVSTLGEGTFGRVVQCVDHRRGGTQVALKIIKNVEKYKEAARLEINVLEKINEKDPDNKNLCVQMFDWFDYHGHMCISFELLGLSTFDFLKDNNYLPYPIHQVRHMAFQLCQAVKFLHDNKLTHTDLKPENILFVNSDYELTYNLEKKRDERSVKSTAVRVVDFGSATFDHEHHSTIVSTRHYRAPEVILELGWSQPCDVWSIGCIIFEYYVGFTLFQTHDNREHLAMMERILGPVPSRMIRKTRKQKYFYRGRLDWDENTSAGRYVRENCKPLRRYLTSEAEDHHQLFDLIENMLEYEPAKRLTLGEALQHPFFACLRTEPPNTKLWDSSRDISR

MDA-MB-231 [2] = assay: Down regulation of PARP1 expression in human MDA-MB-231 cells at 2.5 to 20 uM after 3 days by Western blot analysis; type: functional, cell-based
Outline: (§1)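 T24 or MDA-MB-231 cells were grown in DMEM to 70% confluency. The medium was replaced with compound diluted in DMEM, and cells were kept 3 days. Total protein was immunoblotted with monoclonal antibodies in 3% BSA/PBS against EGFR, p70S6K α, PARP-1, ERK2, HDAC1, CD44, PCNA and GRP94.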

[3] = molecular target: SRSF protein kinase 1 (Homo sapiens) (UniProt Q96SB4); assay: Inhibition of SRPK1 (unknown origin) at 1 uM
Sequence of SRSF protein kinase 1 (Homo sapiens) (Q96SB4 whole entry): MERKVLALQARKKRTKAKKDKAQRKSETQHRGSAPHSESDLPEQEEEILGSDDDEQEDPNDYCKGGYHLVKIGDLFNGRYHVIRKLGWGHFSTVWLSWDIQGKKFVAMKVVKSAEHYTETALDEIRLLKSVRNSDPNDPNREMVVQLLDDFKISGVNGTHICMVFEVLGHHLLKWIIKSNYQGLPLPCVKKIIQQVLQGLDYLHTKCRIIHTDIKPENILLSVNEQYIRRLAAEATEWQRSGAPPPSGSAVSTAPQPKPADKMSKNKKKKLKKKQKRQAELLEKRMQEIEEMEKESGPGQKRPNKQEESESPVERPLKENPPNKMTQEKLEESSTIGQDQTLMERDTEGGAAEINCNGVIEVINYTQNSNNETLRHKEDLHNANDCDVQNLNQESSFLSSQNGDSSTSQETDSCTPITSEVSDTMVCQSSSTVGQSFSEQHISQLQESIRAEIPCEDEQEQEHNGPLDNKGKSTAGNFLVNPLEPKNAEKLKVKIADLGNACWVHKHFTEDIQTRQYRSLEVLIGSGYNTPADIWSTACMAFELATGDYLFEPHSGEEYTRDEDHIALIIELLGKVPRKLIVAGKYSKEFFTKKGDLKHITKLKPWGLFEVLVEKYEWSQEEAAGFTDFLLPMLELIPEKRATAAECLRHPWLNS
Outline: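 Tested in a commercial kinase profiling panel at an ATP concentration of 100 μM. Data are the mean of duplicates that differed by less than 7%.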

PBL = assay: Cytotoxicity against human PBL after 2 days by MTT assay; type: cell-based; settings: 48 h
Outline: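 Cells plated at 30 000 per well with test compounds or DMSO control for 2 days, then MTT read-out. LC50 reported as the mean of at least two independent experiments.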

[4] = molecular target: T1, Dual specificity tyrosine-phosphorylation-regulated kinase 1B (Homo sapiens, UniProt Q9Y463); assay: Inhibition of full length recombinant GST-tagged human DYRK1B expressed in baculovirus using KKISGRLSPIMTEQ-NH2 as substrate after 15 mins
Target sequence in this assay (Q9Y463 whole entry): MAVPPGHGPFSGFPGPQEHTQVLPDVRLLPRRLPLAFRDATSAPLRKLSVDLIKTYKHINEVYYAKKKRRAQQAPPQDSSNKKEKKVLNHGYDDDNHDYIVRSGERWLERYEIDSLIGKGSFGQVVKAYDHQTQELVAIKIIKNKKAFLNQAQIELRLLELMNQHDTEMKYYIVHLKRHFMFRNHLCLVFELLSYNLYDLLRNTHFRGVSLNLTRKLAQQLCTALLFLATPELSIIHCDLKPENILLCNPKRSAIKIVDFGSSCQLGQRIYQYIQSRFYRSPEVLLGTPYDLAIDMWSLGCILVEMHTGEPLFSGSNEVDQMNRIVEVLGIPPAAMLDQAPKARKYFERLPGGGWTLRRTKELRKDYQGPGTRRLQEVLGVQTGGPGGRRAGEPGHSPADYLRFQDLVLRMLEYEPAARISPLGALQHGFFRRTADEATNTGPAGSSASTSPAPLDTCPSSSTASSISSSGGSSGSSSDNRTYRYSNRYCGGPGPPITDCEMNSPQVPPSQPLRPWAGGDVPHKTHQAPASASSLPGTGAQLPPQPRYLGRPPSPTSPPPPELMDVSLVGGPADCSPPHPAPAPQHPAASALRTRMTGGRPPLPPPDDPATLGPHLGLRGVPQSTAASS

T-24 [5] = assay: Down regulation of PARP1 expression in human T24 cells at 1.25 to 10 uM after 3 days by Western blot analysis; type: functional, cell-based; outline: as §1
[6] = molecular target: T2, Dual specificity protein kinase CLK1/CLK4 (Homo sapiens, UniProt Q9HAZ1+P49759); assay: Inhibition of CLK1/4 in human T24 cells assessed as down regulation of HDAC1 expression at 1.25 uM after 3 days by Western blot analysis relative to control; type: cell-based; outline: as §1
T47D = assay: Cytotoxicity against human T47D cells assessed as growth inhibition after 5 days by MTT assay; type: functional; settings: 120 h
Outline: (§2)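 They were seeded at 5000 cells per well onto compound or DMSO (0.2% final). Plates were kept 5 days at 37 °C in 5% CO2 with no medium change, then read by MTT.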

[7] = molecular target: T2, Dual specificity protein kinase CLK1/CLK4; assay: Inhibition of CLK1/4 in human T24 cells assessed as down regulation of EGFR expression at 1.25 uM after 3 days by Western blot analysis relative to control; type: cell-based; outline: as §1
Homo sapiens = species on record: Homo sapiens; assay: Inhibition of recombinant human casein kinase 2 using RRREDEESDDEE as substrate at 1 uM after 30 mins in presence of [gamma-32P]-ATP by scintillation counting method
MDA-MB-231 [8] = assay: Down regulation of ERK2 expression in human MDA-MB-231 cells at 2.5 to 20 uM after 3 days by Western blot analysis; type: functional, cell-based; outline: as §1
[9] = Cytotoxicity against HEK293 cells assessed as growth inhibition; type: cell-based; settings: human
Outline: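 Cytotoxicity was tested in proliferating HEK293 cells with GI50 as the read-out. Data are the mean of at least two independent experiments.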

HepG2 = assay: Cytotoxicity against human HepG2 cells assessed as growth inhibition after 5 days by MTT assay; type: functional; settings: HepG2, 120 h; outline: as §2
T-24 [10] = assay: Down regulation of CD44 expression in human T24 cells at 1.25 to 10 uM after 3 days by Western blot analysis; type: functional, cell-based; outline: as §1
[11] = molecular target: T2, Dual specificity protein kinase CLK1/CLK4; assay: Inhibition of CLK1/4 in human MDA-MB-231 cells assessed as down regulation of S6 kinase expression at 10 uM after 3 days by Western blot analysis relative to control; type: cell-based; outline: as §1
[12] = molecular target: Dual specificity protein kinase CLK1 (Homo sapiens, UniProt P49759); assay: Inhibition of recombinant human GST-tagged Clk1 expressed in Escherichia coli at 1 uM using RS repeat substrate peptide after 15 mins in presence of [gamma-32]-ATP
Sequence of Dual specificity protein kinase CLK1 (P49759 whole entry, looked up): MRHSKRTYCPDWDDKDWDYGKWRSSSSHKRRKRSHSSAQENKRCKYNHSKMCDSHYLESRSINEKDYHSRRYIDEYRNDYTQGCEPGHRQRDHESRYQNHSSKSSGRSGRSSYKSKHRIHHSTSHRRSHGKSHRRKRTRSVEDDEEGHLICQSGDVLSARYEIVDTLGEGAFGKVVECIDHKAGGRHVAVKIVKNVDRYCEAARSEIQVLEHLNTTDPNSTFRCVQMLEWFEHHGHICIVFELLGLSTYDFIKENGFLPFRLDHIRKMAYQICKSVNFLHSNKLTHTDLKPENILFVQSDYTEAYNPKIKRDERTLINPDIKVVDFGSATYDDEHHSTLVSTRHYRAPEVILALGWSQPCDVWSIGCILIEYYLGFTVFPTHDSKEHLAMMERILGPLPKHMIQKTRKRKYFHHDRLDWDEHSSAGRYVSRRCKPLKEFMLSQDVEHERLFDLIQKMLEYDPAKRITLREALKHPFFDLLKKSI

[13] = molecular target: T2, Dual specificity protein kinase CLK1/CLK4; assay: Inhibition of CLK1/4 in human HepG2 cells assessed as down regulation of HDAC1 expression at 20 uM after 3 days by Western blot analysis relative to control; type: cell-based
Outline: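 HepG2 cells were grown in DMEM to 70% confluency, then the medium was replaced with compound diluted in DMEM. After 3 days, total protein was immunoblotted with monoclonal antibodies including HDAC1 and p70S6K.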

[14] = molecular target: T1, Dual specificity tyrosine-phosphorylation-regulated kinase 1B; assay: Inhibition of full length recombinant GST-tagged human DYRK1B expressed in baculovirus using KKISGRLSPIMTEQ-NH2 as substrate at 1 uM after 15 mins
Target sequence in this assay (Q9Y463 whole entry, looked up): as the sequence (Q9Y463 whole entry) above

MDA-MB-231 [15] = assay: Down regulation of GRP94 expression in human MDA-MB-231 cells at 2.5 to 20 uM after 3 days by Western blot analysis; type: functional, cell-based; outline: as §1
[16] = molecular target: Dual specificity protein kinase CLK2 (Mus musculus) (UniProt O35491); assay: Inhibition of recombinant GST-tagged mouse CLK2 using GRSRSRSRSRSR as substrate at 1 uM after 30 mins in presence of [gamma-32P]-ATP by scintillation counting method
Sequence of Dual specificity protein kinase CLK2 (Mus musculus) (O35491 whole entry, looked up): as the sequence (O35491 whole entry) above

T-24 [17] = assay: Down regulation of GRP94 expression in human T24 cells at 1.25 to 10 uM after 3 days by Western blot analysis; type: functional, cell-based; outline: as §1
[18] = molecular target: Dual specificity protein kinase CLK3 (Mus musculus) (UniProt O35492); assay: Inhibition of recombinant GST-tagged mouse CLK3 using GRSRSRSRSRSR as substrate at 1 uM after 30 mins in presence of [gamma-32P]-ATP by scintillation counting method
Sequence of Dual specificity protein kinase CLK3 (Mus musculus) (O35492 whole entry): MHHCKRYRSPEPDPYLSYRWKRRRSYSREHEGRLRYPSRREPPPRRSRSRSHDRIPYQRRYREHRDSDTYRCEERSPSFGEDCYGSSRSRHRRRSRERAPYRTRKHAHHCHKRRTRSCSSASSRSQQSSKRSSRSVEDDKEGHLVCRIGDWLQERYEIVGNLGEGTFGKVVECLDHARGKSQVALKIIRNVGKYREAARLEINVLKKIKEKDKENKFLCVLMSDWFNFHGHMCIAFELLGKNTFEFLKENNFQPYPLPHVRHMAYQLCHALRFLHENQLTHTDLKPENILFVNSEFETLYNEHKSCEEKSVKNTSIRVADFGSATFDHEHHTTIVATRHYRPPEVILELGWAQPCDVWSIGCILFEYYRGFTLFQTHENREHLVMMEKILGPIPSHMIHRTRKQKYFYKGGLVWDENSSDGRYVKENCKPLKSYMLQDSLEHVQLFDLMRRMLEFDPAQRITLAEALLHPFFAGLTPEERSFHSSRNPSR

T-24 [19] = assay: Down regulation of PCNA expression in human T24 cells at 1.25 to 10 uM after 3 days by Western blot analysis; type: functional, cell-based; outline: as §1
[20] = molecular target: Dual specificity protein kinase CLK4 (Mus musculus, UniProt O35493); assay: Inhibition of recombinant GST-tagged mouse CLK4 using GRSRSRSRSRSR as substrate after 30 mins in presence of [gamma-32P]-ATP by scintillation counting method
Sequence of Dual specificity protein kinase CLK4 (O35493 whole entry): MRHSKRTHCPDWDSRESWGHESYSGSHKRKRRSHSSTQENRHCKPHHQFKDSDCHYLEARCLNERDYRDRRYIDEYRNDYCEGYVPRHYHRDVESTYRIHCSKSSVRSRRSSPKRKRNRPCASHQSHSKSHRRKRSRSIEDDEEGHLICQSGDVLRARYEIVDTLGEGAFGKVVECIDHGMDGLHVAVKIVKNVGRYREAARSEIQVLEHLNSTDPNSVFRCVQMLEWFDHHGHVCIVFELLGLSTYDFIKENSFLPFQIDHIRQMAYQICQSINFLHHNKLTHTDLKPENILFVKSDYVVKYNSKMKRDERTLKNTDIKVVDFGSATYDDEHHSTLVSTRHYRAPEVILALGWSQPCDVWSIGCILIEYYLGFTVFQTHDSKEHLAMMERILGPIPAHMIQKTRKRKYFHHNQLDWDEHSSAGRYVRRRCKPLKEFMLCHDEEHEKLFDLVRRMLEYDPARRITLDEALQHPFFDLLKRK

[21] = molecular target: T2, Dual specificity protein kinase CLK1/CLK4; assay: Inhibition of CLK1/4 in human T24 cells assessed as down regulation of EGFR expression at 5 uM after 3 days by Western blot analysis relative to control; type: cell-based; outline: as §1

In the case of `COc1ccc2sc(C(=O)N(C)Cc3cccc(F)c3)cc2c1`, the IC50 [1] is reported as 19.1 nM, the Activity (MDA-MB-231 [2]) is reported as “inactive” and the inhibition [3] is reported as 2%. The LC50 (PBL) was 29400 nM, the IC50 [4] was 206 nM and the Activity (T-24 [5]) was “inactive”. The inhibition [6] was 13.6%, the GI50 (T47D) was 15300 nM and the inhibition [7] was 48.3%. For the same compound, the inhibition (Homo sapiens) was 1.4%, the Activity (MDA-MB-231 [8]) was “inactive” and the GI50 [9] was > 30000 nM. The GI50 (HepG2) was 2800 nM, the Activity (T-24 [10]) was “inactive” and the inhibition [11] was 33.1%. For the same compound, the inhibition [12] was 92%, the inhibition [13] was 44% and the inhibition [14] was 77%. The Activity (MDA-MB-231 [15]) was “inactive”, the inhibition [16] was 86% and the Activity (T-24 [17]) was “inactive”. For the same compound, the inhibition [18] was 58%, the Activity (T-24 [19]) was “inactive” and the IC50 [20] was 2.3 nM. The inhibition [21] was 52.6%.
